According to BindingDB's records for doi:10.1021/acs.jmedchem.9b01421 (2019):

Biological target: Capsid protein (Hepatitis B virus, UniProt Q03732)
Sequence (Q03732 whole entry): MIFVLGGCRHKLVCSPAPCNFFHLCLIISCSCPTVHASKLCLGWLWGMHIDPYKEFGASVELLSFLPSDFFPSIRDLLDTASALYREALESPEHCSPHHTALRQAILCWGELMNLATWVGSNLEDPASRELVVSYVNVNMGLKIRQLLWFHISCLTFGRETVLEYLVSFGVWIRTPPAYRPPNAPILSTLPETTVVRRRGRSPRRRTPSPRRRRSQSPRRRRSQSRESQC
Assay: Inhibition of capsid in HBV infected in human HepG.2.2.15 cells assessed as reduction of HBV DNA incubated for 5 days by quantitative PCR analysis
Outline: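 HepG2.2.15 cells (HepG2-derived, stably carrying the HBV genome; kept in DMEM-F12 with 10% FBS, penicillin/streptomycin, 0.5 mg/mL G418) seeded at 3 × 10^4 cells/well and incubated overnight at 37 °C. Compounds were serially half-log diluted in DMSO and added in medium at 0.5% final DMSO. HBV DNA was extracted and quantified by qPCR.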
`CCOC(=O)C1=C(CN2CCOC[C@H]2C(=O)O)NC(c2nccs2)=N[C@H]1c1ccc(Cl)c(F)c1` showed an EC50 of 2 nM.
Work on `CCOC(=O)C1=C(CN2CC(F)(F)C[C@H]2C(=O)O)NC(c2nccs2)=N[C@H]1c1ccc(F)cc1Cl` yielded an EC50 of 10 nM.
Compound `CCOC(=O)C1=C(CN2CCOC[C@H]2C(=O)O)NC(c2nccs2)=N[C@H]1c1ccc(C)c(F)c1` has an EC50 of 5 nM.
`COC(=O)C1=C(CN2CC(F)(F)C[C@H]2C(=O)O)NC(c2nccs2)=N[C@H]1c1ccc(F)cc1Cl` gave an EC50 of 3 nM.
`CCOC(=O)C1=C(CN2CCOC[C@H]2C(=O)O)NC(c2nccs2)=N[C@H]1c1ccc(F)cc1` gave an EC50 of 15 nM.
For `CCOC(=O)C1=C(CN2CCOC[C@H]2C(=O)O)NC(c2nccs2)=N[C@H]1c1cccc(F)c1`, the EC50 was 15 nM.
`COC(=O)C1=C(CN2CCOC[C@H]2C(=O)O)NC(c2nccs2)=N[C@H]1c1ccc(Br)c(F)c1` showed an EC50 of 10 nM.
`CCOC(=O)C1=C(CN2CCOC[C@H]2C(=O)O)NC(c2nccs2)=N[C@H]1c1ccc(F)c(F)c1F` showed an EC50 of 5 nM.
In the case of `CCOC(=O)C1=C(CN2CCOC[C@H]2C(=O)O)NC(c2nccs2)=N[C@H]1c1cc(F)c(F)c(F)c1`, the EC50 is reported as 18 nM.
`COC(=O)C1=C(CN2CC(F)(F)C[C@H]2C(=O)O)NC(c2nccs2)=N[C@H]1c1ccc(F)c(F)c1` gave an EC50 of 22 nM.
`CCOC(=O)C1=C(CN2CCOC[C@H]2C(=O)O)NC(c2nccs2)=N[C@H]1c1ccc(F)cc1F` showed an EC50 of 14 nM.

Biological target: not listed separately
Assay: Inhibition of capsid in HBV infected in human HepG.2.2.15 cells assessed as reduction of HBV DNA incubated for 5 days by quantitative PCR analysis
`CCOC(=O)C1=C(CN2CCOC[C@H]2C(=O)O)NC(c2nccs2)=N[C@H]1c1ccc(F)cc1Cl` showed an EC50 of 2 nM.
Work on `CCOC(=O)C1=C(CN2CCOC[C@H]2C(=O)O)NC(c2nccs2)=N[C@H]1c1ccc(Br)c(F)c1` yielded an EC50 of 3 nM.
For `CCOC(=O)C1=C(CN2CCOC[C@H]2C(=O)O)NC(c2nccs2)=N[C@H]1c1ccc(F)c(Cl)c1`, the EC50 was greater than 1000 nM.
In the case of `COC(=O)C1=C(CN2CCOC[C@H]2C(=O)O)NC(c2nccs2)=N[C@H]1c1ccc(F)c(F)c1`, the EC50 is reported as 46 nM.
In the case of `COC(=O)C1=C(CN2CCOC[C@H]2C(=O)O)NC(c2nccs2)=N[C@H]1c1ccc(Cl)c(F)c1`, the EC50 is reported as 10 nM.
`CCOC(=O)C1=C(CN2CCOC[C@H]2C(=O)O)NC(c2nccs2)=N[C@H]1c1ccc(F)c(Br)c1` showed an EC50 greater than 1000 nM.
`CCOC(=O)C1=C(CN2CCOC[C@H]2C(=O)O)NC(c2nccs2)=N[C@H]1c1ccc(F)c(F)c1` gave an EC50 of 11 nM.
For `CCOC(=O)C1=C(CN2CCOC[C@H]2C(=O)O)NC(c2nccs2)=N[C@H]1c1ccc(F)c(C#N)c1`, the EC50 was greater than 1000 nM.
Work on `COC(=O)C1=C(CN2CCOC[C@H]2C(=O)O)NC(c2nccs2)=N[C@H]1c1ccc(C)c(F)c1` yielded an EC50 of 28 nM.
